Measured values as given in ChEMBL document CHEMBL4622923, “Discovery of 4-Phenylpiperidine-2-Carboxamide Analogues as Serotonin 5-HT2C Receptor-Positive Allosteric Modulators with Enhanced Drug-like Properties” (J Med Chem, 2020).

Columns and labels:
[1] = target: GABA-A receptor; anion channel (Rattus norvegicus) (UniProt O09028+P15431+P18506+P18508+P19969+P20236+P23574+P23576+P28471+P28473+P30191+P62813+P63079+P63138+Q91ZM7+Q9ES14); assay: Displacement of [3H]-muscimol from rat brain GABAA receptor at 10 uM incubated for 90 mins under dark condition by scintillation counting analysis relative to control
[2] = target: D(2) dopamine receptor (Homo sapiens) (UniProt P14416); assay: Displacement of [3H]-N-methylspiperone from human dopamine D2 receptor at 10 uM incubated for 90 mins under dark condition by scintillation counting analysis relative to control
Chain of D(2) dopamine receptor (Homo sapiens) (P14416 whole entry): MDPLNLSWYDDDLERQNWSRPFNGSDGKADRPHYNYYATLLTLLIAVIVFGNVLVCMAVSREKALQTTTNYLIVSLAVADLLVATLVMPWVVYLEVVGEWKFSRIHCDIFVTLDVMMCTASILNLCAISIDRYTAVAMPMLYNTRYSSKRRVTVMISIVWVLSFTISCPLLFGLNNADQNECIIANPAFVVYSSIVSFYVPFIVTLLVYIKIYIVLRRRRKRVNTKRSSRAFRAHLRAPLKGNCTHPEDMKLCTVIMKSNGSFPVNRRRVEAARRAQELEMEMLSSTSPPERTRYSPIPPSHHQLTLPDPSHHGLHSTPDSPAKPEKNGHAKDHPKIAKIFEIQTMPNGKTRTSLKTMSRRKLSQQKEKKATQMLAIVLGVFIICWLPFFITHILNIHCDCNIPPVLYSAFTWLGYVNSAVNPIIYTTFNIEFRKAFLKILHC

[3] = target: 5-hydroxytryptamine receptor 7 (Homo sapiens) (UniProt P34969); assay: Displacement of [3H]-LSD from human 5HT7A stably expressed in HEK cell membranes at 10 uM incubated for 90 mins under dark condition by scintillation counting analysis relative to control
Chain of 5-hydroxytryptamine receptor 7 (Homo sapiens) (P34969 whole entry): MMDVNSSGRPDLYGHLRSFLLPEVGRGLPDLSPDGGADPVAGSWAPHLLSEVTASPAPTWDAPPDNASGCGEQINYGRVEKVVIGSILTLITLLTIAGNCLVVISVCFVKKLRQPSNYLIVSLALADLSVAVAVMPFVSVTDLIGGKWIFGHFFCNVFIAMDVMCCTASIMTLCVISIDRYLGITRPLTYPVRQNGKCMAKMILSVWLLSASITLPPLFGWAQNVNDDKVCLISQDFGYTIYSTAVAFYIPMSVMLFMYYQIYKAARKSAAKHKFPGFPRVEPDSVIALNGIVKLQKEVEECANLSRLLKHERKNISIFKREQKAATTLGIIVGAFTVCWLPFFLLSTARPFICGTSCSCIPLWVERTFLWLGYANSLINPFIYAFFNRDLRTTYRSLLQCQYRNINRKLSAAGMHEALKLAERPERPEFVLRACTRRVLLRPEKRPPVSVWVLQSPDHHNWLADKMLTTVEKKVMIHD

[4] = target: 5-hydroxytryptamine receptor 5A (Homo sapiens) (UniProt P47898); assay: Displacement of [3H]-LSD from human 5HT5A expressed in Flp-In-CHO cell membranes at 10 uM incubated for 90 mins under dark condition by scintillation counting analysis relative to control
Chain of 5-hydroxytryptamine receptor 5A (Homo sapiens) (P47898 whole entry): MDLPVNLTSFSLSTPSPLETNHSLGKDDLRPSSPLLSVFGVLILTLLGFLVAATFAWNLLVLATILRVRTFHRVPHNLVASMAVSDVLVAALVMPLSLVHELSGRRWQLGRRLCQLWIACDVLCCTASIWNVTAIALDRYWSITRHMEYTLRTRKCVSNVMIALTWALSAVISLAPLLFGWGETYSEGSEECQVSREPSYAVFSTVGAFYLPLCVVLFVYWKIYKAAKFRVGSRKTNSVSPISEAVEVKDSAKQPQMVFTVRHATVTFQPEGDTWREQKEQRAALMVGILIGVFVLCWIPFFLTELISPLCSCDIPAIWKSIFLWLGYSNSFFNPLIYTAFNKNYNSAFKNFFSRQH

[5] = target: 5-hydroxytryptamine receptor 3A (Homo sapiens) (UniProt P46098); assay: Displacement of [3H]-LY278584 from human 5HT3R transiently expressed in HEKT cell membranes at 10 uM incubated for 90 mins under dark condition by scintillation counting analysis relative to control
[6] = target: 5-hydroxytryptamine receptor 1E (Homo sapiens) (UniProt P28566); assay: Displacement of [3H]-5-HT from human 5HT1E stably expressed in HEK cell membranes at 10 uM incubated for 90 mins under dark condition by scintillation counting analysis relative to control
Chain of 5-hydroxytryptamine receptor 1E (Homo sapiens) (P28566 whole entry): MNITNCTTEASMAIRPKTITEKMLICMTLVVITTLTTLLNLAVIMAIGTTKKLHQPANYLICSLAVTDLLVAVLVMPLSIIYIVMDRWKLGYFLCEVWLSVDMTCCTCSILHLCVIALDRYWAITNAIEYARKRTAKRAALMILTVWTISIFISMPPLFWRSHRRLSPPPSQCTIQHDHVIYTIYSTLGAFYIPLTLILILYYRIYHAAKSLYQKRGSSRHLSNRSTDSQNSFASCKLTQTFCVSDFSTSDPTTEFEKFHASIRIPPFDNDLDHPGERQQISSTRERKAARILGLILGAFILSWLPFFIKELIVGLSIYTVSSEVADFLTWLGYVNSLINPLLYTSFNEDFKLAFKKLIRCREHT

[7] = target: Alpha-2A adrenergic receptor (Homo sapiens) (UniProt P08913); assay: Displacement of [3H]-rauwolscine from human adrenergic alpha2A receptor transiently expressed in HEKT cell membranes at 10 uM incubated for 90 mins under dark condition by scintillation counting analysis relative to control
Chain of Alpha-2A adrenergic receptor (Homo sapiens) (P08913 whole entry): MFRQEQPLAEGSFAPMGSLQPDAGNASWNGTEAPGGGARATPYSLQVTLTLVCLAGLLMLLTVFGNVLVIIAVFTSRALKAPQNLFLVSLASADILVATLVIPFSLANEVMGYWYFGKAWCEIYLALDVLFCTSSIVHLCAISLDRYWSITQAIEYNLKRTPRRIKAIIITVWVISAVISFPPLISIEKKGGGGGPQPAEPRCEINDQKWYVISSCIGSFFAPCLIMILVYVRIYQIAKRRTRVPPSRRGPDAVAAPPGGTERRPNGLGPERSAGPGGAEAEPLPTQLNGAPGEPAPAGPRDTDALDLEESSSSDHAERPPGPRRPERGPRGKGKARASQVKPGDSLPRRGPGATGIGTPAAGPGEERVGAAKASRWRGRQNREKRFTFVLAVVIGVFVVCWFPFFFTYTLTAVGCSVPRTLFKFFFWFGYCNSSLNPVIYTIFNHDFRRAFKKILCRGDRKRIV

[8] = target: 5-hydroxytryptamine receptor 1D (Homo sapiens) (UniProt P28221); assay: Displacement of [3H]-GR125743 from human 5HT1D transiently expressed in HEKT cell membranes at 10 uM incubated for 90 mins under dark condition by scintillation counting analysis relative to control
[9] = target: Alpha-2C adrenergic receptor (Homo sapiens) (UniProt P18825); assay: Displacement of [3H]-rauwolscine from human adrenergic alpha2C receptor stably expressed in MDCK cell membranes at 10 uM incubated for 90 mins under dark condition by scintillation counting analysis relative to control
Chain of Alpha-2C adrenergic receptor (Homo sapiens) (P18825 whole entry): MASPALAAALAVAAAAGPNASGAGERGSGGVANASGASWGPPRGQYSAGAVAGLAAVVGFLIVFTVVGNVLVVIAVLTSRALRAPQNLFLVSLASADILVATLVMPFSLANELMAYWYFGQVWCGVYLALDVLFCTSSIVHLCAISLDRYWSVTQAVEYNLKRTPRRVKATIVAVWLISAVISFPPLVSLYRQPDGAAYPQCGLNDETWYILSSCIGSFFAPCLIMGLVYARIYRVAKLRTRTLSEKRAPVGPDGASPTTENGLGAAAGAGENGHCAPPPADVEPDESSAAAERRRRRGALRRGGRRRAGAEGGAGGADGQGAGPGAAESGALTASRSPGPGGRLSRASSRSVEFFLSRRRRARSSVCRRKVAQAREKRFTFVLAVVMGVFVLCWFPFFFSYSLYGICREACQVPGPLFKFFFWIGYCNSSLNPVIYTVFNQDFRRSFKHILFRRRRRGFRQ

[10] = target: Cannabinoid receptor 2 (Homo sapiens) (UniProt P34972); assay: Displacement of [3H]-CP55940 from human CB2 receptor expressed in HEK-Flp-In cell membranes at 10 uM incubated for 90 mins under dark condition by scintillation counting analysis relative to control
Chain of Cannabinoid receptor 2 (Homo sapiens) (P34972 whole entry): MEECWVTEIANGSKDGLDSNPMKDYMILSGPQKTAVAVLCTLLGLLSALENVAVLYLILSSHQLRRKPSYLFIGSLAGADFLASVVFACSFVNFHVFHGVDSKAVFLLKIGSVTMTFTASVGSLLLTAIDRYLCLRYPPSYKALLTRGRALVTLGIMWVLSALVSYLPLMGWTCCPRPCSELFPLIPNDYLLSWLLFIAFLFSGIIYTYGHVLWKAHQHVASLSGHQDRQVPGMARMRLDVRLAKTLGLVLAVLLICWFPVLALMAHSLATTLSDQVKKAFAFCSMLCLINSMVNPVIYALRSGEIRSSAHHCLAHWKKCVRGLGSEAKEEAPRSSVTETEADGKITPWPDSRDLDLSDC

[11] = Half life in rat liver microsomes at 10 uM in presence of NADPH; format: ADME, Microsome
[12] = target: CYP3A4 (Homo sapiens, UniProt P08684); assay: Inhibition of CYP3A4 (unknown origin) at 10 uM relative to control; format: ADME
Chain of CYP3A4 (P08684 whole entry, canonical isoform): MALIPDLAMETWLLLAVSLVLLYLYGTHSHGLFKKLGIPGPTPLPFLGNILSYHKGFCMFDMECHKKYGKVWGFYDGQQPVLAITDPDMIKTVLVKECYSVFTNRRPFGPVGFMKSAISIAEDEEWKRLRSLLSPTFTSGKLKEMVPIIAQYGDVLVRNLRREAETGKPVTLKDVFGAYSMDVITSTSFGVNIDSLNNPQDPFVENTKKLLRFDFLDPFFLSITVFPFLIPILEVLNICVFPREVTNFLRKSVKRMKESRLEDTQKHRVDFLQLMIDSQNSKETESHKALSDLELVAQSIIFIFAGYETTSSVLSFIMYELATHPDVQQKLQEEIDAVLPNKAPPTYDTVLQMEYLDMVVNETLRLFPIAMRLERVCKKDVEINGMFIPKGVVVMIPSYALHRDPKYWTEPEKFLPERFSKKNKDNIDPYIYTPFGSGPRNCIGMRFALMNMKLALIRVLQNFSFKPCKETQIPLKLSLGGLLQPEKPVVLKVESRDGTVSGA
In short: (§1)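 Each CYP isoform inhibition assay run with test compound at 10 µM; reported as percent inhibition.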

[13] = target: CYP2C9 (Homo sapiens, UniProt P11712); assay: Inhibition of CYP2C9 (unknown origin) at 10 uM relative to control; format: ADME; in short: as §1
[14] = target: CYP2C19 (Homo sapiens, UniProt P33261); assay: Inhibition of CYP2C19 (unknown origin) at 10 uM relative to control; format: ADME; in short: as §1
Chain of CYP2C19 (P33261 whole entry): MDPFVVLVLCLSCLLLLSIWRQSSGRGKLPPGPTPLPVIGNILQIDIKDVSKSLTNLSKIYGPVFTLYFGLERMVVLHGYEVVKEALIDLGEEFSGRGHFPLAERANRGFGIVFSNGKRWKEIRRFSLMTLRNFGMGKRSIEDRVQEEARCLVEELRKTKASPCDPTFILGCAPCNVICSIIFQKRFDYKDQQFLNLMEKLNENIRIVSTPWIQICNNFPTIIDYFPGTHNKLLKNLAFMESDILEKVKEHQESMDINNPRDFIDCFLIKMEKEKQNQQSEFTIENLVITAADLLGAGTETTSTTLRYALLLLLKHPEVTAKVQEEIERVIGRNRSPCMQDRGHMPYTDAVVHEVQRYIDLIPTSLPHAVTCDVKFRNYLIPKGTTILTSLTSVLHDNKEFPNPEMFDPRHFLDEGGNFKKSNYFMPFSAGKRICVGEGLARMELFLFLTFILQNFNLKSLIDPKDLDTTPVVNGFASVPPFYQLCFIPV

[15] = target: CYP1A2 (Homo sapiens, UniProt P05177); assay: Inhibition of CYP1A2 (unknown origin) at 10 uM relative to control; format: ADME; in short: as §1
Chain of CYP1A2 (P05177 whole entry): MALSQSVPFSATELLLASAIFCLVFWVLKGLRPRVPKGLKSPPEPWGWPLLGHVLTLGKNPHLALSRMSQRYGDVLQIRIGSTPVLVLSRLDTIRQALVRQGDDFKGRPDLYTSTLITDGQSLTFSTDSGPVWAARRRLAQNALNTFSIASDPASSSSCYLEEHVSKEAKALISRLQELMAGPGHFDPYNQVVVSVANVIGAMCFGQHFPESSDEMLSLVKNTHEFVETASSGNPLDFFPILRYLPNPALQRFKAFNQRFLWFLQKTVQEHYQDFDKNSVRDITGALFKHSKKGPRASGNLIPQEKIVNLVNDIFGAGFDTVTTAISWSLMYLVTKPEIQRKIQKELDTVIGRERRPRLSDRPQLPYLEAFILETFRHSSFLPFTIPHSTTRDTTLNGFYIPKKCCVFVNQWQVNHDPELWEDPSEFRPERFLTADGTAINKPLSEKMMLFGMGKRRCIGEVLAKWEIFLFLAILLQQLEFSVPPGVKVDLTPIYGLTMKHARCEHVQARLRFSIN

[16] = Apparent permeability across basolateral to apical side in MDCK-MDR1 cells; format: ADME, cell-based, Canis lupus familiaris; settings: dog
[17] = Half life in Sprague-Dawley rat at 20 mg/kg, po; format: ADME, organism-based; settings: in vivo
In short: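 Male Sprague-Dawley rats (200–250 g, n = 3/group) dosed orally at 20 mg/kg in 10% DMSO:90% HP-β-CD. Retro-orbital blood sampled at 0.25, 0.5, 1, 2, 4, 8 and 24 h post-dose; plasma analysed externally. Noncompartmental analysis: λ from least-squares terminal log-linear slope, t1/2 = 0.693/λ; mean ± SEM.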

[18] = Clearance in Sprague-Dawley rat at 20 mg/kg, po; format: ADME, organism-based; settings: in vivo
In short: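 Male Sprague-Dawley rats (200–250 g, n = 3/group) dosed po at 20 mg/kg in 10% DMSO:90% HP-β-CD. Retro-orbital blood taken from 0.25 to 24 h. Noncompartmental analysis; mean ± SEM.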

[19] = Volume of distribution at steady state in Sprague-Dawley rat at 10 mg/kg, iv; format: ADME, organism-based; settings: in vivo
In short: (§2)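 Male Sprague-Dawley rats, 200–250 g, n = 3/group, randomly assigned; dosed 10 mg/kg iv or 20 mg/kg po in 10% DMSO:90% HP-β-CD. Retro-orbital blood sampled predose and 0.08 (iv only), 0.25, 0.5, 1, 2, 4, 8, 24 h. Noncompartmental analysis; Cmax read directly from plasma concentration–time plot; mean ± SEM.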

[20] = Volume of distribution at steady state in Sprague-Dawley rat at 20 mg/kg, po; format: ADME, organism-based; settings: in vivo; in short: as §2
[21] = Cmax in Sprague-Dawley rat at 20 mg/kg, po; format: ADME, organism-based; set-up: dose 20 mg/kg, route oral; settings: in vivo; in short: as §2
[22] = Ratio of drug level in brain to plasma in Sprague-Dawley rat at 10 mg/kg, iv after 0.25 hrs; format: ADME, organism-based
In short: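 Male Sprague-Dawley rats, n = 3/group, given 10 mg/kg iv in 10% DMSO:90% HP-β-CD. Brain and plasma collected at 0.25 and 1 h after dosing. Brain concentration (ng/g) divided by plasma concentration (ng/mL); mean ± SEM.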

[23] = target: 5-HT2A receptor (Homo sapiens, UniProt P28223); assay: Positive allosteric modulation of human 5HT2AR expressed in CHO cells assessed as increase in 5-HT induced intracellular calcium release at 1 nM preincubated for 15 mins followed by 5-HT addition and measured at 1 secs interval for 360 secs by calcium 4 dye based FLIPR assay relative to 5-HT; format: cell-based; settings: CHO cells expressing human 5HT2AR
Chain of 5-HT2A receptor (P28223 whole entry): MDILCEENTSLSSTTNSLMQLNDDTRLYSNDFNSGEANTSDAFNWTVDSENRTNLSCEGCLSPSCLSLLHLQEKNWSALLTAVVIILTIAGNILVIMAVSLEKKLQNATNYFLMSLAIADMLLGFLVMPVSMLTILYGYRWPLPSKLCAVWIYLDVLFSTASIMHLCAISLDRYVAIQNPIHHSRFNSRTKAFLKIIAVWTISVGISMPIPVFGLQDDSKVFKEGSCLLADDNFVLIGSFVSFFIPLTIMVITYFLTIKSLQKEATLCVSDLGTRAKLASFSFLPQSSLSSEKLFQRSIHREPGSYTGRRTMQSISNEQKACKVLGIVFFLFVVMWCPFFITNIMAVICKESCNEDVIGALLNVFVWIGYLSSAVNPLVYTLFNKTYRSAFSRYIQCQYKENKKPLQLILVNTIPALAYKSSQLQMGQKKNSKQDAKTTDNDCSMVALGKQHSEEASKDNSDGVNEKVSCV
In short: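 CHO cells stably expressing human 5-HT2AR, serum-starved 3 h, then loaded with Calcium 4 dye plus 2.5 mM probenecid in HBSS (no Ca/Mg, pH 7.4) for 60 min at 37°C and 15 min at room temperature. Test compound added 15 min before 5-HT (10 pM-10 μM). FLIPR fluorescence read every 1 s for 360 s after 5-HT. Emax from 4-parameter fit, normalized to 5-HT maximum.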

[24] = test system: Rattus norvegicus; assay: Potentiation of WAY163909-induced neurobiological activity in Sprague-Dawley rat assessed as increase in number of rat choosing WAY163909 associated lever at 1 mg/kg, ip treated 15 mins prior to WAY163909 addition and measured after 15 mins by drug discrimination test (reference value: 53%); format: functional

O=C(NC[C@H](O)CO)[C@@H]1C[C@H](c2ccccc2)CCN1 (mixture of isomers)
inhibition [1]: 7% | inhibition [2]: 7.5% | inhibition [3]: 2.2% | inhibition [4]: -4.3% | inhibition [5]: 22.3% | inhibition [6]: 6.3% | inhibition [7]: -7.6% | inhibition [8]: 15.3% | inhibition [9]: -1.8% | inhibition [10]: 30.6% | t1/2 [11]: > 4 h | inhibition at 10 µM [12]: 0% | inhibition at 10 µM [13]: 0% | inhibition at 10 µM [14]: 0% | inhibition at 10 µM [15]: 11.8% | Papp [16]: 1.3 ×10⁻⁶ cm/s | t1/2 [17]: 4.4 h | CL/F [18]: 182 mL/min/kg | Vdss [19]: 5.4 L/kg | Vdss [20]: 70.6 L/kg | Cmax [21]: 411.3 ng/mL | BPR [22]: 0.07 | Emax at 0.1 h, 0.001 µM [23]: 103% | Activity [24]: 77%
